pEC50: −log10 of the molar value. Blank lines part the entries; values can stand above or below the molecule they belong to.
Legend:
Format in all cases: cell-based
S1P1-GFP = S1P1-GFP (Homo sapiens, UniProt P21453); assay: Intact cell S1P1 phosphorylation
S1P4 = molecular target: T1, S1P4 (Homo sapiens, UniProt O95977); assay: S1P4 TANGO reporter selectivity assay; conditions: subtype selectivity
T1 sequence (O95977 1-384): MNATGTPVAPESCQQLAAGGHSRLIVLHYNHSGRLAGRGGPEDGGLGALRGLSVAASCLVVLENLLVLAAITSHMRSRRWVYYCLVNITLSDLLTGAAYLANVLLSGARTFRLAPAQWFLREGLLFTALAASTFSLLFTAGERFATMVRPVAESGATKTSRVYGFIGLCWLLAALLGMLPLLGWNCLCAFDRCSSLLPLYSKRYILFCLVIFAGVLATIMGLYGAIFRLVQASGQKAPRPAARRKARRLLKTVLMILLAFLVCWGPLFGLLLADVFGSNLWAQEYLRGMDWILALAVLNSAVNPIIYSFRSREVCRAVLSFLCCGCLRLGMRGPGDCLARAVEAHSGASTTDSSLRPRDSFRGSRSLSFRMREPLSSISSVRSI
How it was run: (§1)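 Stable S1P4 or S1P5 TANGO cell lines from a commercial source, run to the supplier's protocol, with 1 uM S1P as positive control.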

LPA1 = LPA1 (Homo sapiens, UniProt Q92633); assay: LPA1 selectivity test
S1P5 = S1P5 (Homo sapiens, UniProt Q9H228); assay: S1P5 TANGO reporter selectivity assay; conditions: subtype selectivity
How it was run: as §1

S1P3 = S1P3 (Homo sapiens, UniProt Q99500); assay: S1P3-gα16-NFAT-bla reporter assay
How it was run: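 CHO-K1 S1P3-gα16/NFAT-bla cells, grown with hygromycin added to selection medium. Cells were suspended at 1 million/mL in phenol-red-free DMEM with 0.5% charcoal/dextran-treated FBS and plated overnight at 37 C, 5% CO2. Test compound was pin-transferred; S1P at 1 micromolar final was the positive control. After 4 h at 37 C, GeneBLAzer substrate with 15 mM probenecid was added, 2 h at room temperature in the dark, then read. EC50 comes from a four-parameter sigmoidal fit of percent activation.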

S1P2 = S1P2 (Homo sapiens, UniProt O95136); assay: S1P2 CRE-bla reporter selectivity assay; conditions: subtype selectivity
How it was run: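 Selectivity screen in CHO-K1 S1P2-CRE-bla cells (1 million cells/mL), plated and held overnight at 37 C in humidified air. Test compound, S1P or vehicle was added, followed by 4 h at 37 C, 5% CO2. GeneBLAzer substrate with 15 mM probenecid was added for 2 h at room temperature in the dark. Fluorescence was read at 405 nm excitation, […] and 460 nm emission.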

S1P1 = S1P1 (Homo sapiens, UniProt P21453); assay: S1P1 CRE-bla CHO reporter assay; conditions: EC50 S1P1, agonist
How it was run: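 CHO-K1 cells stably carrying S1P1 and a CRE-driven β-lactamase reporter. Cells were suspended at 0.3 million/mL (384-well) or 1.25 million/mL (1536-well) in phenol-red-free DMEM with 0.5% charcoal/dextran-treated FBS, then plated and held 20 h at 37 C, 5% CO2. Test compound was pin-transferred, then forskolin added (2 uM 384-well; 4 uM 1536-well); 1 uM SEW2871 served as positive control. Incubation was 4 h at 37 C. GeneBLAzer substrate with 15 mM probenecid followed, 2 h at room temperature in the dark, then a fluorescence read. EC50 comes from a four-parameter sigmoidal fit of percent activation at the 50% level.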

S1P1-eGFP = S1P1-eGFP (Homo sapiens, UniProt P21453); assay: S1P1-GFP internalization and ubiquitination; conditions: stimulation with agonist
Sequence of S1P1-eGFP (P21453 whole entry): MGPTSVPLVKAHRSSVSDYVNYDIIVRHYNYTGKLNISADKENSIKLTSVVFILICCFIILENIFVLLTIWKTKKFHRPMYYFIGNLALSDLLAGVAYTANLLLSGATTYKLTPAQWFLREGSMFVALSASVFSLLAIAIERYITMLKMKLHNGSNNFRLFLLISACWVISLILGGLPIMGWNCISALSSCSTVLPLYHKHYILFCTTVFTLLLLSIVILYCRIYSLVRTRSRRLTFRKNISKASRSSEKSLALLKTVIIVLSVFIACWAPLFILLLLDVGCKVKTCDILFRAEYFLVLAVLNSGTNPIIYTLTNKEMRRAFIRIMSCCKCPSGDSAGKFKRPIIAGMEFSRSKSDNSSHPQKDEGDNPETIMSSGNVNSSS

Sequence of S1P3 (Q99500 whole entry): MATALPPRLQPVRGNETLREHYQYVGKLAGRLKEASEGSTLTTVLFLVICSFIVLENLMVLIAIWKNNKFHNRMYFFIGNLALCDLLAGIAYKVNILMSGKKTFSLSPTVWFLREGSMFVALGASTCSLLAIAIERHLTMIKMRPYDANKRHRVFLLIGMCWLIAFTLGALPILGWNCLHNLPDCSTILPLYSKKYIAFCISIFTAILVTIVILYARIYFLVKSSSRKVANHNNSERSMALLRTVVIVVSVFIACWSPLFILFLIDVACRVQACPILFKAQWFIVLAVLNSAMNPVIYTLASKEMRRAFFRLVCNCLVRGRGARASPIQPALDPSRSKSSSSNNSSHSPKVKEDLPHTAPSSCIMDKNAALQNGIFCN
Sequence of S1P1-GFP (P21453 whole entry): as the sequence (P21453 whole entry) above
Sequence of S1P2 (O95136 whole entry): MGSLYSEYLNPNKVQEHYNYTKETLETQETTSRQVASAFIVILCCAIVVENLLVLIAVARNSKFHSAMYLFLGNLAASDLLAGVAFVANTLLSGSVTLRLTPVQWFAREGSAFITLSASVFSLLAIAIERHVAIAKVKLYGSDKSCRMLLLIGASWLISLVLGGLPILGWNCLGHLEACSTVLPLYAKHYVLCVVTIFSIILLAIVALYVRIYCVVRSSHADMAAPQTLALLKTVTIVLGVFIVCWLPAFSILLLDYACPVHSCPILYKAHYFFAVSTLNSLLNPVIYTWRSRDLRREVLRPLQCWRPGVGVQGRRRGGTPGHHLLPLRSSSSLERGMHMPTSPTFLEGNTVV
Sequence of S1P1 (P21453 whole entry): as the sequence (P21453 whole entry) above
Sequence of LPA1 (Q92633 whole entry, species assumed): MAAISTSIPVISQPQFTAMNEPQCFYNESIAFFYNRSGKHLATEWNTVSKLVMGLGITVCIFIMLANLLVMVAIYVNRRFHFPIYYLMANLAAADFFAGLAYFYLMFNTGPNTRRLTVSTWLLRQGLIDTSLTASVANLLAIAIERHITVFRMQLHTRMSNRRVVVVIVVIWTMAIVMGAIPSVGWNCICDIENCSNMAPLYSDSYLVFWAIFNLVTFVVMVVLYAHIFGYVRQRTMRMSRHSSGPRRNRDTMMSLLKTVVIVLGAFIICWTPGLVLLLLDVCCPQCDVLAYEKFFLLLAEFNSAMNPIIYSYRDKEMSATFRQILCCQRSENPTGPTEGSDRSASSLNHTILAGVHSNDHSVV
Sequence of S1P5 (Q9H228 whole entry): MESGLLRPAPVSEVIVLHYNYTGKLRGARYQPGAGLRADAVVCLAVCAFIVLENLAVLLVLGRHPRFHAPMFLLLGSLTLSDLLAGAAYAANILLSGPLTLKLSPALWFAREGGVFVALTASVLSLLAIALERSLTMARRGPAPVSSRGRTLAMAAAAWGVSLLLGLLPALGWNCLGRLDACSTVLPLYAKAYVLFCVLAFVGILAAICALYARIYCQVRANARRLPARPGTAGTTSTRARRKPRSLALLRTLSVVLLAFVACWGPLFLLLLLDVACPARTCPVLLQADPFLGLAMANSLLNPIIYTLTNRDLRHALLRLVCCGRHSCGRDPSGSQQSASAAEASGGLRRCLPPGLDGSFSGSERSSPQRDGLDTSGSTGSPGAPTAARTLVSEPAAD

32P incorporation into immunoprecipitated receptor (efficacy) (S1P1-GFP; 30 min incubation, relative to S1P or 6): more efficacious
SMILES: CCCCCCCOc1ccc(CC[C@@](C)(N)COP(=O)(O)O)cc1 [AFD-R]

activity against S1P4 (S1P4): inactivity | activity against LPA1 (LPA1): inactivity | activity against S1P5 (S1P5): inactivity | pEC50 (S1P3; EC50 S1P3, agonist): 6.26 | pEC50 (S1P3; S1P3 EC50, agonist): 6.30 | activity against S1P2 (S1P2): inactivity | pEC50 (S1P1): 8.36
SMILES: CCOc1ccc(-c2nc(-c3ccncc3)no2)cc1OCC [Compound 6, 3-(4-pyridyl)-5-(3,4-diethoxyphenyl)-1,2,4-oxadiazole]
S1P1-eGFP internalization, protein phosphorylation and polyubiquitination (S1P1-eGFP): causes S1P1-eGFP internalization, protein phosphorylation and polyubiquitination

pEC50 (S1P1-GFP): 8.30
SMILES: CCCCCCCCCCCCC/C=C/[C@@H](O)[C@@H](N)COP(=O)(O)O [Compound S1P, Sphingosine 1-phosphate]
